Assay results reported in ChEMBL document CHEMBL1135402, “New serotonin 5-HT(2A), 5-HT(2B), and 5-HT(2C) receptor antagonists: synthesis, pharmacology, 3D-QSAR, and molecular modeling of (aminoalkyl)benzo and heterocycloalkanones” (J Med Chem, 2002).

What was measured:
[1] = biological target: 5-hydroxytryptamine receptor 2C (Bos taurus); assay: Inhibitory constant was determined on 5-hydroxytryptamine 2C receptor of Bovine choroid plexus
[2] = biological target: T1, 5-hydroxytryptamine receptor 2A (Rattus norvegicus, UniProt P14842); assay: Negative log concentration of antagonist on 5-hydroxytryptamine 2A receptor in rat thoracic aorta; format: functional, tissue-based; conditions: read-out: pA2 (converted)
T1 sequence (P14842 whole entry): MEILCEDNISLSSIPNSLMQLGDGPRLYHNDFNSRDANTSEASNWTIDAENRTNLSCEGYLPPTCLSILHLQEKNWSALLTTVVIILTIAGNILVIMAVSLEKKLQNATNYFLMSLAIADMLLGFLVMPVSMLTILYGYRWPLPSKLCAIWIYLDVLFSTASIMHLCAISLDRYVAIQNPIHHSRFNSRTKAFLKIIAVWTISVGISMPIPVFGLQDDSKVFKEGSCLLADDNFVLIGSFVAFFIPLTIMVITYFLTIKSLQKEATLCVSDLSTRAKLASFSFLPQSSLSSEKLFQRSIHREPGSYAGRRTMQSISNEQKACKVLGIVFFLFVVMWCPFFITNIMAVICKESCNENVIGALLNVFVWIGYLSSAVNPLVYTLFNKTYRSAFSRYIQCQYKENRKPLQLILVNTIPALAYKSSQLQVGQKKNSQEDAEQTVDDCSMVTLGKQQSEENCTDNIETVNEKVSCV

[3] = biological target: Serotonin receptor 2a and 2c (5HT2A and 5HT2C) (Rattus norvegicus) (UniProt P08909+P14842); assay: Selectivity ratio towards Ki of 5-hydroxytryptamine 2A receptor to 5-hydroxytryptamine 2C receptor; format: protein assay
Chain of Serotonin receptor 2a and 2c (5HT2A and 5HT2C) (Rattus norvegicus) (P08909 whole entry, looked up): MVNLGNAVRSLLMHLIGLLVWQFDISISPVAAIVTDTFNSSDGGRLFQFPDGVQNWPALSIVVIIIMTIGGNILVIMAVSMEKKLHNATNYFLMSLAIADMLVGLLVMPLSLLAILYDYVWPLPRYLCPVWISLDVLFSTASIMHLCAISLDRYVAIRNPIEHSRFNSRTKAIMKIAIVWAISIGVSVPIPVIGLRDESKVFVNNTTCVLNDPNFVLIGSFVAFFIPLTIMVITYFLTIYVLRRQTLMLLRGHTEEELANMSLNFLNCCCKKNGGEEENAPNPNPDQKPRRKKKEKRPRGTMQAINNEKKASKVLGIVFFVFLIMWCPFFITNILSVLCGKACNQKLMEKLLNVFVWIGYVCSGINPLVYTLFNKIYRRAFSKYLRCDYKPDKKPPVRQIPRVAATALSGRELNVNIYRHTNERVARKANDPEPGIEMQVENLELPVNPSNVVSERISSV
Chain of Serotonin receptor 2a and 2c (5HT2A and 5HT2C) (Rattus norvegicus) (P14842 whole entry, looked up): as the sequence (P14842 whole entry) above

[4] = biological target: 5-hydroxytryptamine receptor 2A (Homo sapiens, UniProt P28223); assay: Inhibitory constant for human 5-hydroxytryptamine 2A receptor transfected in to CHO cells; format: cell-based
Chain of 5-hydroxytryptamine receptor 2A (Homo sapiens, UniProt P28223) (P28223 whole entry): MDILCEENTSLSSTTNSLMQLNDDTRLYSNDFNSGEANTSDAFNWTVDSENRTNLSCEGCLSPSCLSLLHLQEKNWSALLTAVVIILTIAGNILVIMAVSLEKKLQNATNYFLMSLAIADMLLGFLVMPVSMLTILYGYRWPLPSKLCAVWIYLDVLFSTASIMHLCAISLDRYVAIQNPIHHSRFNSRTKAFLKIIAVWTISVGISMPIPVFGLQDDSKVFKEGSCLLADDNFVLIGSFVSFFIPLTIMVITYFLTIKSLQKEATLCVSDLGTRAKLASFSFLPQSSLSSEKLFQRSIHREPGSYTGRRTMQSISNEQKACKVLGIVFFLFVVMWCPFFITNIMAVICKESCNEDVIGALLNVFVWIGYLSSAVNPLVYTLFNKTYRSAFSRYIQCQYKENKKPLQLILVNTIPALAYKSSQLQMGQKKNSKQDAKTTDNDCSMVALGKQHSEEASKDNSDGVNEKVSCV
Method in brief: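 CHO cells stably expressing cloned human 5-HT2A, grown 24 h in dialyzed FCS before harvest; membranes in 50 mM Tris-HCl pH 7.5. […] Ki from IC50 by Cheng–Prusoff.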

[5] = biological target: T1, 5-hydroxytryptamine receptor 2A; assay: Inhibitory constant on 5-hydroxytryptamine 2A receptor of Rat frontal cortex; format: tissue-based
[6] = biological target: T2, 5-hydroxytryptamine receptor 2C (Homo sapiens, UniProt P28335); assay: Inhibitory constant on human 5-hydroxytryptamine 2C receptor transfected in to HeLa cells; format: cell-based
T2 sequence (P28335 whole entry): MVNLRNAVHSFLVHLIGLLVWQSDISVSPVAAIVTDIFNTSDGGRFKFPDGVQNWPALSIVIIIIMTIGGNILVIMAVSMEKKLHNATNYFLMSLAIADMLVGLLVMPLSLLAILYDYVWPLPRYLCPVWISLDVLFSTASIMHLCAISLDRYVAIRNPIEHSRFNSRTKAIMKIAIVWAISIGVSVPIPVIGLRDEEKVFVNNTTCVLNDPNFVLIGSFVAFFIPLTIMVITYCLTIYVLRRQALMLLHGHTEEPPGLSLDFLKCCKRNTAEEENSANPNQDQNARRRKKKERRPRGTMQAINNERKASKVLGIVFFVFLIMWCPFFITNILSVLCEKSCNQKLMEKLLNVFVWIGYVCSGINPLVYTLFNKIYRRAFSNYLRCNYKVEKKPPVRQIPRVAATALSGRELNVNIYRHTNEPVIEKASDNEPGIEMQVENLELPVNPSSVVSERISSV
Method in brief: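 HeLa cells stably expressing cloned human 5-HT2C, grown 24 h in dialyzed FCS; membranes as for human 5-HT2A. [3H]mesulergine (2 nM final) competition, nonspecific with 1 μM mianserine, 1 h at room temperature; GF/B filtration, scintillation counting. Ki via Cheng–Prusoff.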

[7] = biological target: T1, 5-hydroxytryptamine receptor 2A; assay: Negative log concentration of antagonistic compound was determined on 5-hydroxytryptamine 2A receptor of Rat thoracic aorta; format: functional, tissue-based; conditions: read-out: pA2 (converted)
Method in brief: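 Denuded thoracic aorta rings (4 mm) from male Sprague–Dawley rats (250–350 g), 2 g tension in Krebs organ bath; isometric contraction. Sensitized with 10 μM 5-HT, then cumulative 5-HT curves (30 nM–100 μM) alternating with 60 min equilibration; two matching control runs, then antagonist added 20 min before end of equilibration. Single-concentration method: […].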

[8] = biological target: T3, 5-hydroxytryptamine receptor 2B (Rattus norvegicus, UniProt P30994); assay: Negative log concentration of antagonistic compound was determined on 5-hydroxytryptamine 2B receptor of Rat stomach fundus; format: functional, tissue-based; conditions: read-out: pA2 (converted)
T3 sequence (P30994 whole entry): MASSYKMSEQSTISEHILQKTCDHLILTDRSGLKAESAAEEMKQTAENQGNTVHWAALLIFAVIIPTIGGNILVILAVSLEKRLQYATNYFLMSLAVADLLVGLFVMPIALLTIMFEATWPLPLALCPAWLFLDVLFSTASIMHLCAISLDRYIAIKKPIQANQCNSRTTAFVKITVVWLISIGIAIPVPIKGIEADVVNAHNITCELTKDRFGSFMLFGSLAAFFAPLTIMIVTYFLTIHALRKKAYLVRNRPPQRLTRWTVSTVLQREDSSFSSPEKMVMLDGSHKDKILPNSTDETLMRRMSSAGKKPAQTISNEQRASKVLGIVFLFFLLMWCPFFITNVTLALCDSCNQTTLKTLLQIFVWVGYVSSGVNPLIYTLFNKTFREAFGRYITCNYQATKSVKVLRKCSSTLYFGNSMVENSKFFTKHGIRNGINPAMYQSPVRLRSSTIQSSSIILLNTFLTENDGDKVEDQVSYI
Method in brief: (§1)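 Rat stomach fundus strips equilibrated 1 h under 1 g load; isometric contractions to cumulative 5-HT (0.01 nM–10 μM) in organ bath. Control curves, then antagonist preincubated before test curve; pA2 from EC50 shift at one antagonist concentration, […].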

[9] = biological target: T3, 5-hydroxytryptamine receptor 2B; assay: Antagonistic activity on 5-hydroxytryptamine 2B receptor of Rat stomach fundus;ND is not determined; format: functional, tissue-based; conditions: read-out: pA2 (converted)
Method in brief: as §1

Row | Kb [2] | Ratio [3] | Ki [5] | SMILES | other results
1 | 53.7 nM | 1780 | – | O=C(CCCN1CCN(CC2CC(=O)c3ccccc3C2)CC1)c1ccc(F)cc1 (configuration not stated) | Ki [4]: 115 nM
2 | 13.8 nM | – | – | O=C1CC(CN2CCC(C(=O)c3ccc(F)cc3)CC2)Cc2ccccc21 (configuration not stated) | –
3 | – | 65 | – | O=C1CC(CN2CCC(C(=O)c3ccc(F)cc3)CC2)Cc2[nH]c3ccccc3c21 (configuration not stated) | –
4 | 50.1 nM | 50 | – | O=C(CCCN1CCN(CCC2Cc3ccccc3C2=O)CC1)c1ccc(F)cc1 (configuration not stated) | Ki [4]: 67.6 nM; Ki [6]: > 10000 nM
5 | 7.41 nM | – | – | O=C1CC(CN2CCC(C(=O)c3ccc(F)cc3)CC2)c2ccccc21 (configuration not stated) | –
6 | 1.2 nM | – | – | O=C(c1ccc(F)cc1)C1CCN(CCC2Cc3sccc3C2=O)CC1 (configuration not stated) | –
7 | 0.135 nM | – | – | O=C1c2ccsc2CCC1CCN1CCC(c2noc3cc(F)ccc23)CC1 (configuration not stated) | –
8 | 191 nM | 5.8 | – | COc1ccccc1N1CCN(CCC2CCc3ccccc3C2=O)CC1 (configuration not stated) | –
9 | 26.3 nM | 18 | 19.5 nM | O=C(c1ccc(F)cc1)C1CCN(CCC2CCc3occc3C2=O)CC1 (configuration not stated) | –
10 | 112 nM | – | – | COc1ccccc1N1CCN(CCC2CCc3sccc3C2=O)CC1 (configuration not stated) | –
11 | 52.5 nM | 616 | – | O=C1CC(CN2CCC(C(=O)c3ccc(F)cc3)CC2)Cc2occc21 (configuration not stated) | –
12 | 7.59 nM | – | – | O=C(c1ccc(F)cc1)C1CCN(CCC2Cc3ccccc3C2=O)CC1 (configuration not stated) | –
13 | 63.1 nM | – | – | O=C(CCCN1CCN(CC2CC(=O)c3ccccc32)CC1)c1ccc(F)cc1 (configuration not stated) | –
14 | 158 nM | 1.5 | 195 nM | COc1ccccc1N1CCN(CCC2Cc3ccccc3C2=O)CC1 (configuration not stated) | –
15 | 15.1 nM | – | – | O=C1CC(CN2CCC(C(=O)c3ccc(F)cc3)CC2)Cc2sccc21 (configuration not stated) | –
16 | – | 31 | – | O=C(c1ccc(F)cc1)C1CCN(CCC2CCc3ccsc3C2=O)CC1 (configuration not stated) | Kb [9]: 331 nM
17 | – | 36 | 53.7 nM | O=C(CCCN1CCN(CCC2Cc3cc(F)ccc3C2=O)CC1)c1ccc(F)cc1 (configuration not stated) | –
18 | – | 10 | – | O=C1c2sccc2CCC1CCN1CCC(c2noc3cc(F)ccc23)CC1 (configuration not stated) | –
19 | 7.59 nM | 219 | – | O=C(c1ccc(F)cc1)C1CCN(CCC2Cc3cc(F)ccc3C2=O)CC1 (configuration not stated) | –
20 | 148 nM | – | – | O=C(CCCN1CCN(CCC2CCc3sccc3C2=O)CC1)c1ccc(F)cc1 (configuration not stated) | –
21 | 23.4 nM | – | – | O=C(CCCN1CCN(CCC2Cc3sccc3C2=O)CC1)c1ccc(F)cc1 (configuration not stated) | –
22 | 33.9 nM | 29 | – | O=C(c1ccc(F)cc1)C1CCN(CCC2CCc3ccccc3C2=O)CC1 (configuration not stated) | –
23 | 0.562 nM | 65 | 1.07 nM | O=C1c2ccoc2CCC1CCN1CCC(c2noc3cc(F)ccc23)CC1 (configuration not stated) | Ki [4]: 0.724 nM; Ki [6]: 34.7 nM
24 | 0.955 nM | – | – | O=C(c1ccc(F)cc1)C1CCN(CCC2CCc3sccc3C2=O)CC1 (configuration not stated) | –
25 | 178 nM | – | – | O=C(c1ccc(F)cc1)C1CCN(CCC2CCCc3ccccc3C2=O)CC1 (configuration not stated) | –
26 | – | 4.1 | 8.71 nM | CCc1c(C)[nH]c2c1C(=O)CC(CN1CCC(C(=O)c3ccc(F)cc3)CC1)C2 (configuration not stated) | –
27 | 44.7 nM | 46 | – | O=C(CCCN1CCN(CCC2CCc3ccccc3C2=O)CC1)c1ccc(F)cc1 (configuration not stated) | –

The next lines start with the molecule.

Row | SMILES | Kb [2] | Ratio [3] | Ki [5] | other results
28 | O=C1CC(CN2CCC(c3noc4cc(F)ccc34)CC2)Cc2sccc21 (racemic) [listing 1 of 2 here] | 0.741 nM | – | – | Log Ki [1]: -6.69
29 | COc1ccccc1N1CCN(CC2CC(=O)c3c([nH]c4ccccc34)C2)CC1 (configuration not stated) | – | 1.9 | – | –
30 | CCc1c(C)[nH]c2c1C(=O)CC(CN1CCC(c3noc4cc(F)ccc34)CC1)C2 (configuration not stated) | – | 89 | 4.27 nM | –
31 | O=C1CC(CN2CCC(c3noc4cc(F)ccc34)CC2)Cc2sccc21 (racemic) [listing 2 of 2 here] | – | 44 | – | –
32 | CCc1c(C)[nH]c2c1C(=O)CC(CN1CCN(c3ccccc3OC)CC1)C2 (configuration not stated) | – | 13 | – | –
33 | COc1ccccc1N1CCN(CC2CC(=O)c3ccccc3C2)CC1 (configuration not stated) | 331 nM | 5.5 | – | –
34 | O=C1CC(CN2CCN(c3ccccc3)CC2)Cc2occc21 (configuration not stated) | – | 1440 | – | –
35 | O=C(CCCN1CCN(CC2CC(=O)c3ccsc3C2)CC1)c1ccc(F)cc1 (configuration not stated) | 16.2 nM | – | – | –
36 | COc1ccccc1N1CCN(CC2CC(=O)c3ccoc3C2)CC1 (configuration not stated) | – | 1 | > 10000 nM | –
37 | COc1ccccc1N1CCN(CCC2CCc3occc3C2=O)CC1 (configuration not stated) | 501 nM | 3 | 191 nM | –
38 | O=C1CC(CN2CCC(c3noc4cc(F)ccc34)CC2)Cc2ccccc21 (configuration not stated) | – | – | 2.69 nM | –
39 | CCc1c(C)[nH]c2c1C(=O)C(CCN1CCN(c3ccccc3OC)CC1)CC2 (configuration not stated) | – | 2.5 | – | Kb [7]: 31.6 nM
40 | O=C1CC(CN2CCN(c3ncccn3)CC2)Cc2occc21 (configuration not stated) | – | 1 | > 10000 nM | Kb [8]: 977 nM
41 | O=C1CC(CN2CCC(c3noc4cc(F)ccc34)CC2)Cc2[nH]c3ccccc3c21 (configuration not stated) | – | 36 | – | Ki [4]: 1.17 nM; Ki [6]: 27.5 nM
42 | O=C1CC(CN2CCC(c3noc4cc(F)ccc34)CC2)Cc2sccc21 (single isomer, unassigned; (+)) | – | – | 11.5 nM | –
43 | O=C1c2ccsc2CCC1CCN1CCN(c2ccccn2)CC1 (configuration not stated) | 490 nM | 9.8 | 174 nM | –
44 | O=C(CCCN1CCN(CC2CC(=O)c3ccoc3C2)CC1)c1ccc(F)cc1 (configuration not stated) | – | 33 | – | –
45 | COc1ccccc1N1CCN(CC2CC(=O)c3ccsc3C2)CC1 (configuration not stated) | 1260 nM | – | – | –
46 | O=C1c2ccoc2CCC1CCN1CCN(c2ccccn2)CC1 (configuration not stated) | 676 nM | 89 | 355 nM | –
47 | CCc1c(C)[nH]c2c1C(=O)CC(CN1CCN(CCCC(=O)c3ccc(F)cc3)CC1)C2 (configuration not stated) | – | 0.26 | 912 nM | –
48 | O=C1CC(CN2CCN(c3ccccn3)CC2)c2ccccc21 (configuration not stated) | – | 0.027 | > 10000 nM | –
49 | O=C1CC(CN2CCC(c3noc4cc(F)ccc34)CC2)Cc2occc21 (configuration not stated) | 11.2 nM | 2950 | – | Ki [6]: 3980 nM
50 | O=C1CC(CN2CCC(c3noc4cc(F)ccc34)CC2)Cc2sccc21 (stereo in doubt; (-)18h) | – | – | 11.7 nM | –
51 | O=C(CCCCN1CCN(CC2CC(=O)c3ccoc3C2)CC1)c1ccc(F)cc1 (configuration not stated) | – | 25 | – | –
52 | COc1ccccc1N1CCN(CC2CC(=O)c3ccccc32)CC1 (configuration not stated) | 617 nM | – | – | –
